Data from ChEMBL document CHEMBL3526118, “Combination of GSH trapping and time-dependent inhibition assays as a predictive method of drugs generating highly reactive metabolites” (Drug Metab Dispos, 2011).

Assays:
Liver microsome [1] = assay: Metabolic activation in human liver microsomes assessed as [3H]GSH adduct formation rate measured per mg of protein at 100 uM by [3H]GSH trapping assay
CYP2B6 [2] = biological target: T1, CYP2B6 (Homo sapiens, UniProt P20813); assay: in vitro
T1 sequence (P20813 whole entry): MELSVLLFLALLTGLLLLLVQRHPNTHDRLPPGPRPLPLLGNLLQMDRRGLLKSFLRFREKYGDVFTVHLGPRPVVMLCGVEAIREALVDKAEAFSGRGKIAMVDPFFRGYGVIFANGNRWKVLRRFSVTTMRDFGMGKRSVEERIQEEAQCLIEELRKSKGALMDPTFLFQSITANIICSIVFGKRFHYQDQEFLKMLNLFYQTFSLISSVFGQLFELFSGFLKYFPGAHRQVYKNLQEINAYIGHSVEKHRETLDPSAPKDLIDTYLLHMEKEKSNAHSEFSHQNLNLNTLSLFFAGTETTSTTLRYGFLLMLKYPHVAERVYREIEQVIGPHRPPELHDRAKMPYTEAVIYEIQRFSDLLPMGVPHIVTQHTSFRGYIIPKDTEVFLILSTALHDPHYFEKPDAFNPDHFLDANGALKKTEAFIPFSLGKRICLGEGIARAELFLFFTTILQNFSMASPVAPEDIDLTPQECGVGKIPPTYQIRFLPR

CYP2C9 [3] = biological target: T2, CYP2C9 (Homo sapiens, UniProt P11712); assay: in vitro
T2 sequence (P11712 whole entry): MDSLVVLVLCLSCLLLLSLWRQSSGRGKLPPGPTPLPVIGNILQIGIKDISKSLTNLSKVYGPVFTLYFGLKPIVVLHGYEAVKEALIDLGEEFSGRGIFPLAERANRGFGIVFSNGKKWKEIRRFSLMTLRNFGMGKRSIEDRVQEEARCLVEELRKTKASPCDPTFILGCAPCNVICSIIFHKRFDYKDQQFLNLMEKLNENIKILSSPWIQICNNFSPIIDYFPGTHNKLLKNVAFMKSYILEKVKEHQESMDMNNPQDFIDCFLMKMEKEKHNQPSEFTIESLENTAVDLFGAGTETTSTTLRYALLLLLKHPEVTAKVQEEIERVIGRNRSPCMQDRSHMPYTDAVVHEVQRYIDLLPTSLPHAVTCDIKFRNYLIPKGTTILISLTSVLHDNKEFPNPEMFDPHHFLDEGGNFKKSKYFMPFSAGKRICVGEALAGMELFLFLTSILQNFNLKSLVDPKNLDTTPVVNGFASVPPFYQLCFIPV

Liver microsome [4] = assay: Covalent binding in human liver microsomes measured per mg of protein using radiolabelled compound at 10 uM after 1 hr incubation by liquid scintillation counting
CYP3A4 [5] = biological target: T3, CYP3A4 (Homo sapiens, UniProt P08684); assay: in vitro
T3 sequence (P08684 whole entry): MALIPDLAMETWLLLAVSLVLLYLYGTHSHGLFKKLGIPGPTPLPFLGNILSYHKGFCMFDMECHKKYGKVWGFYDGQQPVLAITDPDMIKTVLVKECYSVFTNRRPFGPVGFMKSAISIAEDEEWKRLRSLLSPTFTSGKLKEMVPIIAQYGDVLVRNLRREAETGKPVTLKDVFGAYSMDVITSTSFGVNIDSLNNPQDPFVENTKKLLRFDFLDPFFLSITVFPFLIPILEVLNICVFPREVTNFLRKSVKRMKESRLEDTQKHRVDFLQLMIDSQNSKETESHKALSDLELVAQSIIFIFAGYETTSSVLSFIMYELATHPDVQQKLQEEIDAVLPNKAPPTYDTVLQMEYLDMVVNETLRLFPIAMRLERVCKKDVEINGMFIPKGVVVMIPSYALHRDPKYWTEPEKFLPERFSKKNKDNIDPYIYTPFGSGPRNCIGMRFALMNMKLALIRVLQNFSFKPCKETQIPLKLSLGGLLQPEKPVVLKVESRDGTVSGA

CYP2C19 [6] = biological target: T4, CYP2C19 (Homo sapiens, UniProt P33261); assay: Time dependent inhibition of CYP2C19 in human liver microsomes at 30 uM by LC/MS system; assay type: ADME
T4 sequence (P33261 whole entry): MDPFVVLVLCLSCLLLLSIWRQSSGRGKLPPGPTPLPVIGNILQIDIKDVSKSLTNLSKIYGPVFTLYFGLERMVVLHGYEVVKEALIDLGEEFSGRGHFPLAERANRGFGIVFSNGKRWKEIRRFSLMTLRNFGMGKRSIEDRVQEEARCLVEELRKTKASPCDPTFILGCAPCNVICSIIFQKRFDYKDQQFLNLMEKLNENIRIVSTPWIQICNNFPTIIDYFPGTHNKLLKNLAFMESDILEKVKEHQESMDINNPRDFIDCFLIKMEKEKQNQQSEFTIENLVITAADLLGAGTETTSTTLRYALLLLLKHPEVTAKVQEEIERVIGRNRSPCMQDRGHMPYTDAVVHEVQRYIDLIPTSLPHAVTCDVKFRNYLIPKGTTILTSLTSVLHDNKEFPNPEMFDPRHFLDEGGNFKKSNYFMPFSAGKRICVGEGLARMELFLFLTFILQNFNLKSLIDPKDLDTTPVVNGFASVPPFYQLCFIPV
Summary of the method: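 Human liver microsomes at 2.0 mg/mL in preincubation, 0.1 M sodium phosphate, NADPH-generating system; 0- or 30-min preincubation with inhibitor, then tenfold dilution into incubation containing 50 μM (S)-mephenytoin for 10 min; LC separation. Percent inactivation = 100×[1 − %control(30 min)/%control(0 min)] versus inhibitor-free controls; >10% counted positive. Concentration reduced from 100 μM for strong reversible inhibitors.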

[7] = Intrinsic clearance for reactive metabolites formation per mg of protein based on cytochrome P450 (unknown origin) inactivation rate by TDI assay; details: human
CYP1A2 = biological target: T5, CYP1A2 (Homo sapiens, UniProt P05177); assay: in vitro
T5 sequence (P05177 whole entry): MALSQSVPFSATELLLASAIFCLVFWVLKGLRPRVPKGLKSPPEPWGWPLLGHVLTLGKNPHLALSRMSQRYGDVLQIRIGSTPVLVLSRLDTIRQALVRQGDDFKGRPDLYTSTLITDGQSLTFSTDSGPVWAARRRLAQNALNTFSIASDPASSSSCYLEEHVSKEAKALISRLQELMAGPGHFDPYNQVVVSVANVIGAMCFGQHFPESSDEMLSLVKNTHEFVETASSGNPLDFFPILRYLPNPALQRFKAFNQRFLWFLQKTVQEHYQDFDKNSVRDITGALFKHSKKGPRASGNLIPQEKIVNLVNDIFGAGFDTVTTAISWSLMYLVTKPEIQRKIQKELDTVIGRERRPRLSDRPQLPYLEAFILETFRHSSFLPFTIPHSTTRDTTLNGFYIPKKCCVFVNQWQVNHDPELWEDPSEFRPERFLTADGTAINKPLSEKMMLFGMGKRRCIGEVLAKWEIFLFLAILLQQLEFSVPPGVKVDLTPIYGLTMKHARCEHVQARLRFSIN

CYP2D6 [8] = biological target: T6, CYP2D6 (Homo sapiens, UniProt P10635); assay: Time dependent inhibition of CYP2D6 (unknown origin) at 10 uM by LC/MS system; assay type: ADME
T6 sequence (P10635 whole entry): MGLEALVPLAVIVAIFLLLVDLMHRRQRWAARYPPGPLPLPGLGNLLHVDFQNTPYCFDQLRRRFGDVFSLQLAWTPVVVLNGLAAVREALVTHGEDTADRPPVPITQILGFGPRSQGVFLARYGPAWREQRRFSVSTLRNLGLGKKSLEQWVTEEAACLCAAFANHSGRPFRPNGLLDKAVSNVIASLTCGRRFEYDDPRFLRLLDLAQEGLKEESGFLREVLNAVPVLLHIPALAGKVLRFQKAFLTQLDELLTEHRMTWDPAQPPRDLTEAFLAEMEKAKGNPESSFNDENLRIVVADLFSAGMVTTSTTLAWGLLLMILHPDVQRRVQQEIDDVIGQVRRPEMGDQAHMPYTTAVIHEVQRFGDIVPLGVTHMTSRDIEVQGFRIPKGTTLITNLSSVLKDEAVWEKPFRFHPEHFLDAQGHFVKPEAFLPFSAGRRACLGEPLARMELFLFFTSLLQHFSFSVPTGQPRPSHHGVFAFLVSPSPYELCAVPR
Summary of the method: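 CYP2D6 activity was measured with 30 μM dextromethorphan (final) after 0 or 30 min preincubation of compound with human liver microsomes (1.0 mg/mL) and NADPH-generating system in 0.1 M sodium phosphate. A ten-fold dilution was followed by a 10-min incubation. % inactivation = 100 × [1 − %control(30 min)/%control(0 min)]; threshold 10%.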

[9] = Intrinsic clearance for reactive metabolites formation assessed as summation of [3H]GSH adduct formation rate-based reactive metabolites formation and cytochrome P450 (unknown origin) inactivation rate-based reactive metabolites formation; details: human
CYP2C8 [10] = biological target: T7, CYP2C8 (Homo sapiens, UniProt P10632); assay: in vitro
T7 sequence (P10632 whole entry): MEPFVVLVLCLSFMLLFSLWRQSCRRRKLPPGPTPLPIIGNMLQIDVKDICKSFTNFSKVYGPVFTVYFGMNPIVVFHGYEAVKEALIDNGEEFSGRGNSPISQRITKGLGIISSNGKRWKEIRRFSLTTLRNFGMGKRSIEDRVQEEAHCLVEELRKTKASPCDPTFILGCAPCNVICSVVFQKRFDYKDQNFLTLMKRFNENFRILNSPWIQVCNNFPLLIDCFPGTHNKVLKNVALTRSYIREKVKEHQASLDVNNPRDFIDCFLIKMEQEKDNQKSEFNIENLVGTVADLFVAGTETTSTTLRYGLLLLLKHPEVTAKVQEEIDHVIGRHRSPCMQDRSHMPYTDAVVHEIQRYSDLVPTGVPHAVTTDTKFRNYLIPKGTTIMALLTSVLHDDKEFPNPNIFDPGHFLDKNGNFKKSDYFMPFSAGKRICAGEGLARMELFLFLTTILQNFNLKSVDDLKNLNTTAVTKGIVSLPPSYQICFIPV

CYP2B6 [11] = biological target: T1, CYP2B6; assay: Time dependent inhibition of CYP2B6 (unknown origin) at 30 uM by LC/MS system; assay type: ADME
Summary of the method: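 CYP2B6 in human liver microsomes (1.0 mg/mL in preincubation), 0.1 M sodium phosphate, NADPH-generating system. Preincubation 0 or 30 min, then ten-fold dilution into incubation solution containing 50 μM bupropion (final) for 10 min. Activity is expressed as percent of the matched no-inhibitor control. % inactivation = 100 × [1 − control(30 min)/control(0 min)]; threshold 10%.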

CYP2C9 [12] = biological target: T2, CYP2C9; assay: Time dependent inhibition of CYP2C9 (unknown origin) at 30 uM by LC/MS system; assay type: ADME
Summary of the method: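 Human liver microsomes at 1.0 mg/mL were preincubated 0 or 30 min with compound and NADPH-generating system in 0.1 M sodium phosphate, then diluted ten-fold into incubation containing 200 μM tolbutamide (final) for 10 min to probe CYP2C9. Percent of matched no-inhibitor control was determined at each time. Inactivation = 100 × [1 − ratio of 30-min to 0-min values]; 10% threshold.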

CYP2C19 [13] = biological target: T4, CYP2C19; assay: in vitro; details: human liver microsomes
CYP2D6 [14] = biological target: T6, CYP2D6; assay: in vitro
Liver microsome [15] = details: human, microsomes, 100 µM
CYP2C8 [16] = biological target: T7, CYP2C8; assay: Time dependent inhibition of CYP2C8 (unknown origin) at 10 uM by LC/MS system; assay type: ADME
Summary of the method: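 CYP2C8 in human liver microsomes (1.0 mg/mL in preincubation), 0.1 M sodium phosphate, NADPH-generating system. Preincubation 0 or 30 min, then ten-fold dilution into incubation with 10 μM paclitaxel (final) for 10 min.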

CYP3A4 [17] = biological target: T3, CYP3A4; assay: Time dependent inhibition of CYP3A4 (unknown origin) at 50 uM by LC/MS system; assay type: ADME
Summary of the method: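 CYP3A4: human liver microsomes at 0.5 mg/mL in preincubation, 0.1 M sodium phosphate, NADPH-generating system, 0 or 30 min. Ten-fold dilution into incubation with 2.5 μM midazolam (final), 10 min. Each value is relative to the matched control without inhibitor. % enzyme inactivation = 100 × [1 − %control(30 min)/%control(0 min)]; 10% threshold.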

Structure (SMILES): CNCCC(Oc1ccc(C(F)(F)F)cc1)c1ccccc1 (stereo not drawn) [FLUOXETINE]
- Drug metabolism (Liver microsome [1]): metabolite_not_detected
- inhibition at 100 µM (CYP2B6 [2]): < 10%
- inhibition at 100 µM (CYP2C9 [3]): < 10%
- PB (Liver microsome [4]): 15 pmol
- inhibition at 100 µM (CYP3A4 [5]): < 10%
- inhibition at 30 µM (CYP2C19 [6]): 36%
- clearance [7]: 0.008 µL/min/mg
- inhibition at 100 µM (CYP1A2): 12%
- inhibition at 10 µM (CYP2D6 [8]): < 10%
- clearance [9]: 0.008 µL/min/mg
- inhibition at 100 µM (CYP2C8 [10]): < 10%

Structure (SMILES): C#C[C@]1(O)CC[C@H]2[C@@H]3CCc4cc(O)ccc4[C@H]3CC[C@@]21C [ETHINYL ESTRADIOL]
- inhibition at 30 µM (CYP2B6 [11]): < 10%
- Drug metabolism (Liver microsome [1]): 34 pmol/min
- PB (Liver microsome [4]): 937.5 pmol
- inhibition at 30 µM (CYP2C9 [12]): 27%
- clearance [7]: 0.087 µL/min/mg
- inhibition at 100 µM (CYP1A2): 18%
- inhibition at 10 µM (CYP2C19 [13]): < 10%
- inhibition at 100 µM (CYP2D6 [14]): < 10%
- CLH (Liver microsome [15]): 0.34 µL/min/mg
- inhibition at 10 µM (CYP2C8 [16]): < 10%
- inhibition at 50 µM (CYP3A4 [17]): 65%
- clearance [9]: 0.427 µL/min/mg
